Measurements collected from several papers.
Compare with care: the assays were run in different laboratories.
Target: Serine/threonine-protein kinase NLK (NLK, Homo sapiens, UniProt Q9UBE8)
One construct used (Q9UBE8 1-527): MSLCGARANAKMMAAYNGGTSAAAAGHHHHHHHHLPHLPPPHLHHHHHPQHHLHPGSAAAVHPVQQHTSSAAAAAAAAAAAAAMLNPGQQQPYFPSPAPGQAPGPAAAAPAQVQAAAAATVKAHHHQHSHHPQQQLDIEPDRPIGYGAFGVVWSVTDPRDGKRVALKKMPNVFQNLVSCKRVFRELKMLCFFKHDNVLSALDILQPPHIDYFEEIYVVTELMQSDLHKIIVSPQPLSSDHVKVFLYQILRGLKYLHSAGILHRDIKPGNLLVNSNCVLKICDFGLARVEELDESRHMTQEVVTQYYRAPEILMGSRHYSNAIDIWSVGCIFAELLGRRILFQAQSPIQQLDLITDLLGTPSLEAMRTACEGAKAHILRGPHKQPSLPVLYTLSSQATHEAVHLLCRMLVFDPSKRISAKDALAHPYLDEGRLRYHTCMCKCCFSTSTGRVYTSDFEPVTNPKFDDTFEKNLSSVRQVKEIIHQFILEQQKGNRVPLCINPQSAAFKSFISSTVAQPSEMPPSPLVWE

COc1cc(Nc2ncc(F)c(Nc3ccc4c(n3)NC(=O)C(C)(C)O4)n2)cc(OC)c1OC
inhibition (binding; 10 µM): 0%

Cn1cncc1[C@@](O)(COc1ccc(C#N)cc1-c1ccc(OC(F)(F)F)cc1)c1ccc(C#N)cc1
remaining binding (cell-free assay; competition with immobilised ligand; 1 µM): 100%

Cn1cc(-c2cc(F)cc(N3CCn4c(cc5c4CCCC5)C3=O)c2CO)cc(Nc2ccc(N3CCN(C4COC4)CC3)cn2)c1=O
inhibition (enzyme activity; inhibitor; 0.1 µM): -4%

N#CC1(c2ccccn2)CCN(Cc2cc(C(=O)O)c(=O)n3ccccc23)CC1
remaining binding (cell-free assay; competition with immobilised ligand; 1 µM): 100%

Cn1cc(-c2cccc(N3CCc4c(sc5c4CC(C)(C)C5)C3=O)c2CO)cc(Nc2ccncn2)c1=O
inhibition (enzyme activity; inhibitor; 1 µM): -10%

COc1ncccc1-c1cnn2ccc(N3CCN(C(=O)OC(C)C)CC3)nc12
remaining binding (binding; competition with immobilised ligand; 1 µM): 100%

O=c1[nH]c2ccccc2n1C1CCN(Cc2ccc(-c3[nH]c4cc5ncnc5cc4nc3-c3ccccc3)cc2)CC1
remaining signal (cell-free assay; 0.5 µM): 104%

Cc1nn(C)cc1-c1nc2c(N3CCN(Cc4ccc(Cl)cc4)CC3)c(Cl)cnc2[nH]1
remaining binding (binding; competition with immobilised ligand; 1 µM): 72%

Nc1ncc(-c2nc(N3CCOCC3)nc(N3CCOCC3)n2)c(C(F)F)n1
remaining binding (binding; competition with immobilised ligand; 10 µM): 88%
